NR1D1 modulator: modulators of human Rev-erb alpha DNA binding; P20393; Rev-erbα–FITC-DNA binding, fluorescence polarization, 90 min; activity, % at 10 µM; 0.79% of 370,000 active;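 active means activity above about 14%, limit read from the data; passing the limit was not always enough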
NR2E3 ag-1: agonists of human nuclear receptor NR2E3; AID 2300; 0.12% of 320,000 active; inhibition of corepressor binding, % at 4.78 µM; Q9Y5X4; GST-NR2E3/biotin-RetCOR TR-FRET, 1536-well;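 active means percent inhibition above the cutoff of mean plus 3 SD of all tested compounds, set per screening campaign, cut at about 20% in these data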
Target sequence (Q9Y5X4 whole entry, looked up): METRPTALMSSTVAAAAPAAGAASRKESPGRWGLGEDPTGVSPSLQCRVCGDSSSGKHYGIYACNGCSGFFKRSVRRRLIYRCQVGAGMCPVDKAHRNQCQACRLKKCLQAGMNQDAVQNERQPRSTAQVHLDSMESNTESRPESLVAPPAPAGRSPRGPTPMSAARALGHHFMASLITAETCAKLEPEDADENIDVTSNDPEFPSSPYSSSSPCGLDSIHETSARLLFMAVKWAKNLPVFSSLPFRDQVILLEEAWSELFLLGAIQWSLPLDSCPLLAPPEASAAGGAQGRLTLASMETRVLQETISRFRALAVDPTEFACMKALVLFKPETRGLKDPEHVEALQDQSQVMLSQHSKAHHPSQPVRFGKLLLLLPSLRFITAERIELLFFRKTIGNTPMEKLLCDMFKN
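system = GST-tagged NR2E3 plus biotinylated RetCOR corepressor | input = 1.35 nM GST-NR2E3 | also added = 7 nM biotin-RetCOR | schedule = 5 h incubation at 4 °C | measured by = TR-FRET with europium anti-GST and streptavidin-D2, 340 nm excitation | read-out = percent loss of FRET ratio relative to control wells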
NR2E3 ag-2: agonists of human NR2E3 nuclear receptor | inhibition of corepressor binding, % at 3.98 µM | CHO-S Gal4-NCOR/VP16-NR2E3 two-hybrid, luciferase | 0.35% of 360,000 active;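 active means inhibition above the mean of all tested compounds plus 3 SD, cut at about 70% in these data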;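 further: higher means lower luciferase signal from less NR2E3 corepressor binding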
PG9 binder: binds the HIV-1 gp120 antibody PG9; TR-FRET gp120-PG9 antibody binding; inhibition, % at 6.7 µM; 0.43% of 360,000 active; AID 624416; in the data active means inhibition above about 8.5%
NR2E3 ag confirm: NR2E3 agonism confirmed in two-hybrid assay; shares compounds with NR2E3 ag-2; 51% of 2,300 active; inhibition, % at 3.98 µM; CHO-S mammalian two-hybrid NR2E3-NCOR, luciferase luminescence;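 active means average inhibition above a cutoff equal to the mean inhibition of all tested compounds plus one SD, cut at about 70% in these data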
VP16 counter: GAL4-VP16 reporter inhibition in NR2E3 agonist counterscreen | shares compounds with NR2E3 ag-2 | CHO-S GAL4-VP16 luciferase reporter, luminescence | inhibition, % at 3.98 µM | 29% of 2,300 active | AID 624379;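 active means mean inhibition above a cutoff equal to the average over all tested compounds plus one standard deviation, cut at about 70% in these data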;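 further: luciferase from a UAS reporter driven by GAL4-VP16 transactivation; higher means less reporter light so more repression of VP16 activity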
Large screens that a line does not name were inactive (follow-up assays come after a bar, where shown). Compounds with a hit are over-represented: about 1.5% of the library has one in this group of screens.

Cc1ccc(/C=C(\C#N)C(=O)NC(C)C)o1	none
Cc1nn(Cc2ccc(C(=O)NC(C)(C)C)o2)c(C)c1Br	none | NR2E3 ag confirm inactive | VP16 counter inactive
O=C(CCCN1C(=O)/C(=C/c2ccccc2Cl)SC1=S)NNC(=O)c1cccnc1	none | NR2E3 ag confirm inactive | VP16 counter inactive
CC1(C)CC(=O)N(CC(=O)N2CCN(Cc3ccccc3)CC2)c2ccccc2S1(=O)=O	none (no result: NR2E3 ag-1, NR2E3 ag-2, PG9 binder)
Cc1csc(NC(=O)Cc2nn(C)c(=O)c3ccccc23)n1	none | NR2E3 ag confirm inactive | VP16 counter inactive
COc1ccc(CCNC(=O)c2cnn(-c3ccccc3)c2N)cc1OC	none (no result: NR2E3 ag-1, NR2E3 ag-2, PG9 binder)
COc1ccc(CNC(=O)c2cccc(S(=O)(=O)N3CCCCC3)c2)cc1OC	none | NR2E3 ag confirm inactive | VP16 counter inactive
COC(=O)N=Nc1c(O)[nH]c2ccc(Br)cc12	none
CCOC(=O)c1cnc(-n2nc(C)cc2C)nc1NC1CCCCC1	NR2E3 ag-2 93 | NR2E3 ag confirm 91 | VP16 counter inactive
Cc1cccc(-c2cccc3c4c([nH]c23)[C@@H]2C[C@H](N(C)C(=O)Nc3ccccc3)[C@H]([C@H](C)O)C(=O)N2CC4)c1	none (no result: NR2E3 ag-1, NR2E3 ag-2, PG9 binder)
Cc1ccc2cc3cc(C(=O)NCCC(C)C)oc3nc2c1	none
COc1ccc(NS(=O)(=O)c2ccc(-c3cnc(C4CC4)o3)cc2)cc1OC	NR2E3 ag-2 104 | NR2E3 ag confirm 94 | VP16 counter 85
c1coc(CN(Cc2ccco2)c2ncnc3c2oc2ccccc23)c1	none (no result: NR1D1 modulator, PG9 binder) | NR2E3 ag confirm 77 | VP16 counter inactive
O=C(CSc1nc2ccccc2c(=O)[nH]1)Nc1ccc([N+](=O)[O-])cc1	none (no result: NR2E3 ag-1)
COC(=O)[C@H]1C[C@@]2(c3ccccc3)c3ccccc3N(S(=O)(=O)c3ccccc3)[C@H]2N1	none (no result: NR2E3 ag-1, NR2E3 ag-2, PG9 binder)
Cc1cccc(-n2ncc3c2CCCC3NC(=O)c2ccncc2)c1C (stereo not given)	NR2E3 ag-2 83 (no result: NR2E3 ag-1) | NR2E3 ag confirm 85 | VP16 counter 77
CCc1cc2c(=O)nc3n(c2s1)Cc1ccccc1/C3=C(/O)c1ccc(F)cc1	none | NR2E3 ag confirm inactive | VP16 counter inactive
CCc1ccccc1N=Nc1c(N)[nH]n(-c2ccccc2)c1=O	none (no result: NR2E3 ag-1, NR2E3 ag-2, PG9 binder)
Cc1ccc(NC(=O)C(C)c2ccc(-c3ccccc3)c(F)c2)cc1 (stereo not given)	NR2E3 ag-2 74 | NR2E3 ag confirm 89 | VP16 counter 77
O=C(CSc1nnc(Cn2nnc3ccccc32)o1)N(Cc1ccc(Cl)cc1)c1ccccc1	NR2E3 ag-2 81 | NR2E3 ag confirm 94 | VP16 counter 81
Cc1ccc(CNC(=O)COC(=O)CCOc2ccc(C)cc2)cc1	none
CCCCOCCCNC(=O)C[C@H]1C[C@@]2(C(=O)OC)C(=C[C@H](C(C)(C)C)O[C@@H]2C)N(Cc2ccco2)C1=O	none (no result: NR2E3 ag-1, NR2E3 ag-2, PG9 binder)
C=CC[C@@H]1NN2C(=O)[C@@H](CCCC)[C@@H]3c4cc5ccccc5cc4C=NN3[C@@H]2c2cc3ccccc3cc21	none (no result: NR2E3 ag-1, NR2E3 ag-2, PG9 binder)
Cc1cccc(CSC2=CS(=O)(=O)c3ccccc3N2)c1	none
Cc1ccc2cc3cc(C(=O)NCc4ccco4)oc3nc2c1	none | NR2E3 ag confirm inactive | VP16 counter inactive
Cc1cccc(NC(=O)C2CCCN2S(=O)(=O)c2cccc3cccnc23)c1C (stereo not given)	none (no result: NR2E3 ag-1, NR2E3 ag-2, PG9 binder)
Cc1ccc(OCCN2CCC2(C)C(=O)NCc2ccc(C(F)(F)F)cc2)cc1 (stereo not given)	none (no result: NR2E3 ag-1) | NR2E3 ag confirm inactive | VP16 counter inactive
CCc1nnc(NC(=O)C(CC)c2ccccc2)s1 (stereo not given)	none
NC(=O)C(c1ccccc1)(c1ccccc1)[C@H]1CCN(CCc2ccc3c(c2)CCO3)C1	none (no result: NR2E3 ag-1, NR2E3 ag-2, PG9 binder)
O=C(CSc1nc2ccccc2s1)Nc1ccc(N2CCOCC2)c(Cl)c1	none
O=C(NCCCN1CCN(c2ccc(F)cc2)CC1)NCc1ccccc1	none (no result: NR2E3 ag-1, NR2E3 ag-2, PG9 binder)
CCCn1c(CN2CCN(c3cccc(Cl)c3)CC2)nc2c1c(=O)n(C)c(=O)n2C	NR2E3 ag-2 93 | NR2E3 ag confirm 94 | VP16 counter 85
O=[N+]([O-])c1ccc(NN=Cc2cccc3ccccc23)nc1	none (no result: NR2E3 ag-1)
CC1=C(O)c2ccccc2C(=O)C1=O	none (no result: NR2E3 ag-1) | NR2E3 ag confirm 85 | VP16 counter inactive
Cc1ccc(Cc2c(-c3ccc(F)cc3)nc3c(Cl)cc(C(F)(F)F)cn23)cc1	none (no result: NR2E3 ag-1)
COc1cccc(C(=O)N(CCN2CCOCC2)Cc2ccc(OC)c(OC)c2)c1	none (no result: NR2E3 ag-1, NR2E3 ag-2, PG9 binder)
Cc1cccc(N2CCN(S(=O)(=O)c3ccc4c(c3)n(C)c(=O)c(=O)n4C)CC2C)c1 (stereo not given)	none
Cc1cc(=O)[nH]c(SCC(=O)Nc2ccc(Br)cc2)c1C#N	NR2E3 ag-2 78.5 | NR2E3 ag confirm 97.6 | VP16 counter 90.2
O=C(Nc1cccc([N+](=O)[O-])c1)c1cc2ccccc2cc1O	NR2E3 ag-2 85 | NR2E3 ag confirm 99 | VP16 counter inactive
O=C1C(=O)N(c2nccs2)C(c2ccccc2F)/C1=C(\O)c1ccc2c(c1)OCCO2 (stereo not given)	NR2E3 ag-2 93 | NR2E3 ag confirm 92 | VP16 counter inactive
Cc1ccc(S(=O)(=O)N2[C@@H](c3ccc(Cl)c(Cl)c3)C(C(=O)O)=C[C@H]2CC2CCCC2)cc1	NR2E3 ag-2 88 (no result: NR2E3 ag-1) | NR2E3 ag confirm 82 | VP16 counter inactive
O=C(CCCC(=O)c1ccccc1)Nc1ccc(F)cc1	none
COc1ccc(Cn2ccc3ccc(-c4ccc5ccn(Cc6ccc(F)cc6)c5c4)cc32)cc1	none (no result: NR2E3 ag-1, NR2E3 ag-2, PG9 binder)
O=C(COC(=O)c1cc([N+](=O)[O-])ccc1N1CCOCC1)Nc1ccc(Cl)cn1	NR2E3 ag-2 78 | NR2E3 ag confirm 82 | VP16 counter inactive
Cc1ccc(C(=O)Nc2nc3ccccc3n3nnnc23)cc1	none
COc1ccc(/C=C2\SC(=S)N(CCCC(=O)Nc3ccc(O)cc3)C2=O)cc1	NR2E3 ag-2 73 | NR2E3 ag confirm inactive | VP16 counter inactive
CCC1CCCCN1S(=O)(=O)c1ccc(NC(=O)c2ccncc2)cc1 (stereo not given)	NR2E3 ag-2 96 | NR2E3 ag confirm inactive | VP16 counter inactive
COc1ccc(CC(=O)Nc2ccc(-c3cn4cccc(C)c4n3)cc2)cc1OC	none
O=c1cc(C(F)(F)F)[nH]c2ccc(C(F)(F)F)cc12	NR2E3 ag-2 93 | NR2E3 ag confirm 101 | VP16 counter 91
Cc1cccc(C2(c3cccc(C)c3)CC2C(=O)Nc2ccc([N+](=O)[O-])cc2O)c1 (stereo not given)	NR2E3 ag-2 86 | NR2E3 ag confirm 74 | VP16 counter inactive
O=C(CCc1ccccc1)N[C@H]1[C@H](OCc2ccccc2)CCC[C@@]12C(=O)N(Cc1ccccc1)c1ccc(-c3ccsc3)cc12	none (no result: NR2E3 ag-1, NR2E3 ag-2, PG9 binder)
COc1ccc(CNC(=O)c2ccc3ccccc3n2)cc1OC	NR2E3 ag-2 85 | NR2E3 ag confirm inactive | VP16 counter inactive
CC(C)Cn1c(N)c(C(=O)CSc2ccc3c(c2)OCCO3)c(=O)n(C)c1=O	none | NR2E3 ag confirm 92 | VP16 counter 85
CC[C@H]1OC(=O)[C@H](C)[C@@H](O[C@H]2C[C@@](C)(OC)[C@@H](O)[C@H](C)O2)C(C)[C@@H](O[C@@H]2O[C@H](C)C[C@H](N(C)C)[C@H]2O)[C@](C)(O)C[C@@H](C)CN(C)[C@H](C)[C@@H](O)[C@]1(C)O (stereo not given in full)	none (no result: NR2E3 ag-1, NR2E3 ag-2, PG9 binder)

Screening data as filed in PubChem BioAssay.
